Activity calls are given as the source filed them. The calls are words filed in the database; no cut-off is given here.
Tests used:
HCC827 [1] = experiment: Induction of apoptosis in human HCC827 cells assessed as late apoptotic cells at 1000 nM after 48 hrs by Annexin V-FITC/PI staining based flow cytometry (reference value: 1.15%); type: functional
NCI-H3255 [2] = experiment: Induction of apoptosis in human H3255 cells assessed as necrotic cells at 250 nM after 48 hrs by Annexin V-FITC/PI staining based flow cytometry (reference value: 7.06%); type: functional
HCC827 [3] = experiment: Induction of apoptosis in human HCC827 cells assessed as necrotic cells at 250 nM after 48 hrs by Annexin V-FITC/PI staining based flow cytometry (reference value: 1.41%); type: functional
NCI-H3255 [4] = experiment: Induction of apoptosis in human H3255 cells assessed as viable cells at 500 nM after 48 hrs by Annexin V-FITC/PI staining based flow cytometry (reference value: 87.9%); type: functional; settings: NCI-H3255, 48 h, read-out: Activity
PC-9 = experiment: Antitumor activity against human PC9 cells xenografted in BALB/C nude mouse assessed as decrease in tumor volume at 15 to 30 mg/kg, ip qd administered for 19 days measured for 23 days; type: functional, organism-based
How it was run: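 Six-week-old BALB/C-nu mice given 2×10^6 PC-9 cells subcutaneously in the right flank. At tumour size ~0.2-0.4 cm³, randomised, 5 mice/group. Dosed ip daily for 19 days at 15 or 30 mg/kg, vehicle DMSO:Span-80:ddH₂O = 2:1:50; vehicle-treated control group. Tumour volume = (W²×L)/2. Tumours weighed.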

A-431 [5] = experiment: Induction of apoptosis in human A431 cells assessed as late apoptotic cells at 250 nM after 48 hrs by Annexin V-FITC/PI staining based flow cytometry (reference value: 2.11%); type: functional
HCC827 [6] = experiment: Induction of apoptosis in human HCC827 cells assessed as late apoptotic cells at 250 nM after 48 hrs by Annexin V-FITC/PI staining based flow cytometry (reference value: 1.15%); type: functional
[7] = biological target: T1, Epidermal growth factor receptor (Homo sapiens, UniProt P00533); experiment: Inhibition of EGF-induced EGFR autophosphorylation at Y1068 residues in human A431 cells by Western blot method; type: cell-based
T1 sequence (P00533 whole entry): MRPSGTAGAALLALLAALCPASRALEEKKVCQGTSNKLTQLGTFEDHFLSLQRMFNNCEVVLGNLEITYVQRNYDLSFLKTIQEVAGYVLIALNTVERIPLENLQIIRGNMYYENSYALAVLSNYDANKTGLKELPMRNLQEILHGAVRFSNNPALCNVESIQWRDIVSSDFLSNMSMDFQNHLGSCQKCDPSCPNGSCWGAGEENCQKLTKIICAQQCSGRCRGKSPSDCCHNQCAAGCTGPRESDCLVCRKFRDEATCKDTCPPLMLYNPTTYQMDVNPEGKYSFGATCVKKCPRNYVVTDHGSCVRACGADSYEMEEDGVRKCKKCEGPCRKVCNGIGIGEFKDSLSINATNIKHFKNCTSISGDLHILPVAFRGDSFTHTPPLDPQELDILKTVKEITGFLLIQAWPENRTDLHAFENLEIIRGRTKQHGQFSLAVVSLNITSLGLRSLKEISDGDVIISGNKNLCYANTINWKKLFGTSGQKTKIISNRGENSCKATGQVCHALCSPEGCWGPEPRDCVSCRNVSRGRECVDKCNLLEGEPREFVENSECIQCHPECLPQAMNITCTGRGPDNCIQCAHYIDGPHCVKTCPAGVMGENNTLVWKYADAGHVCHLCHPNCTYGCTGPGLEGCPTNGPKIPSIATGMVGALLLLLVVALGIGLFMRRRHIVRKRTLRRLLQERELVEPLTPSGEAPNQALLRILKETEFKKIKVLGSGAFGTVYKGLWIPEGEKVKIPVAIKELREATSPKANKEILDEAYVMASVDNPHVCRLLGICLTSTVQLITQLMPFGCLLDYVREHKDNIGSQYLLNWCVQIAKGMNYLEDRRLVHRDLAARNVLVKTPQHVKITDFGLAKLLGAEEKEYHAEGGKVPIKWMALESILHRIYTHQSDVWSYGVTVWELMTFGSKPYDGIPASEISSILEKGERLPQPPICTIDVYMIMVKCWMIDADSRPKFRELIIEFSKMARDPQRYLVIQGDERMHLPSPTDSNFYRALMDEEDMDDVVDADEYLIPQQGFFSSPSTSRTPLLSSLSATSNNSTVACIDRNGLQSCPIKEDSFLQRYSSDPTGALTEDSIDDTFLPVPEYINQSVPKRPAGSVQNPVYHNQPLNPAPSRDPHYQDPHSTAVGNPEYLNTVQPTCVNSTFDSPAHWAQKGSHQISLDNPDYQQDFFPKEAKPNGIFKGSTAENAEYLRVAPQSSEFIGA
How it was run: (§1)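 Cell lysates prepared in protein lysis buffer and cleared at 12,000 g for 10 min at 4 °C. 50 μg protein per lane was run on a gel, transferred to PVDF and immunoblotted, with GAPDH as the loading control.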

Mus musculus [8] = experiment: In vivo inhibition of ERK1/2 phosphorylation in tumor of BALB/C nude mouse xenografted with human PC9 cells at 15 to 30 mg/kg, ip qd administered for 19 days by immunoblot method; type: functional, organism-based
Mus musculus [9] = experiment: In vivo inhibition of EGFR phosphorylation in tumor of BALB/C nude mouse xenografted with human PC9 cells at 15 to 30 mg/kg, ip qd administered for 19 days by immunohistochemical analysis; type: functional, organism-based
NCI-H3255 [10] = experiment: Induction of apoptosis in human H3255 cells assessed as late apoptotic cells at 1000 nM after 48 hrs by Annexin V-FITC/PI staining based flow cytometry (reference value: 1.77%); type: functional
A-431 [11] = experiment: Induction of apoptosis in human A431 cells assessed as necrotic cells at 1000 nM after 48 hrs by Annexin V-FITC/PI staining based flow cytometry (reference value: 4.16%); type: functional
NCI-H1975 [12] = experiment: Induction of apoptosis in human NCI-H1975 cells assessed as viable cells at 500 nM after 48 hrs by Annexin V-FITC/PI staining based flow cytometry (reference value: 93.7%); type: functional; settings: NCI-H1975, 48 h, read-out: Activity
NCI-H1975 [13] = experiment: Induction of apoptosis in human NCI-H1975 cells assessed as late apoptotic cells at 250 nM after 48 hrs by Annexin V-FITC/PI staining based flow cytometry (reference value: 1.91%); type: functional
[14] = AUC (0 to t) in Sprague-Dawley rat at 30 mg/kg, po by UPLC-MS/MS analysis; type: ADME, organism-based; settings: in vivo
How it was run: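 Four female and four male Sprague-Dawley rats, 200-220 g, fasted 12 h, then given a single oral dose of 30 mg/kg as a 0.5% CMC-Na suspension. Blood sampled at 0.083, 0.25, 0.5, 1, 2, 4, 8 and 24 h, plasma separated by centrifugation at 4000 r/min for 10 min, and analysed by UPLC–MS/MS. Parameters reported as mean ± SD, n=6.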

HCC827 [15] = experiment: Induction of apoptosis in human HCC827 cells assessed as early apoptotic cells at 500 nM after 48 hrs by Annexin V-FITC/PI staining based flow cytometry (reference value: 2.83%); type: functional
[16] = biological target: T1, Epidermal growth factor receptor; experiment: Inhibition of EGFR in human H1975 cells assessed as decrease in EGF-induced ERK1/2 phosphorylation by Western blot method; type: cell-based; how it was run: as §1
A-431 [17] = experiment: Induction of apoptosis in human A431 cells assessed as viable cells at 250 nM after 48 hrs by Annexin V-FITC/PI staining based flow cytometry (reference value: 90.3%); type: functional; settings: A-431, 48 h, read-out: Activity
[18] = biological target: T1, Epidermal growth factor receptor; experiment: Inhibition of EGFR in human A431 cells assessed as decrease in EGF-induced ERK1/2 phosphorylation by Western blot method; type: cell-based; how it was run: as §1
A-431 [19] = experiment: Induction of apoptosis in human A431 cells assessed as late apoptotic cells at 1000 nM after 48 hrs by Annexin V-FITC/PI staining based flow cytometry (reference value: 2.11%); type: functional
HCC827 [20] = experiment: Induction of apoptosis in human HCC827 cells assessed as necrotic cells at 500 nM after 48 hrs by Annexin V-FITC/PI staining based flow cytometry (reference value: 1.41%); type: functional
NCI-H3255 [21] = experiment: Induction of apoptosis in human H3255 cells assessed as early apoptotic cells at 1000 nM after 48 hrs by Annexin V-FITC/PI staining based flow cytometry (reference value: 3.22%); type: functional
NCI-H1975 [22] = experiment: Induction of apoptosis in human NCI-H1975 cells assessed as necrotic cells at 500 nM after 48 hrs by Annexin V-FITC/PI staining based flow cytometry (reference value: 2.31%); type: functional
NCI-H1975 [23] = experiment: Induction of apoptosis in human NCI-H1975 cells assessed as late apoptotic cells at 500 nM after 48 hrs by Annexin V-FITC/PI staining based flow cytometry (reference value: 1.91%); type: functional
NCI-H3255 [24] = experiment: Induction of apoptosis in human H3255 cells assessed as necrotic cells at 1000 nM after 48 hrs by Annexin V-FITC/PI staining based flow cytometry (reference value: 7.06%); type: functional
NCI-H1975 [25] = experiment: Induction of apoptosis in human NCI-H1975 cells assessed as late apoptotic cells after 48 hrs by Annexin V-FITC/PI staining based flow cytometry; type: functional, cell-based
A-431 [26] = experiment: Induction of apoptosis in human A431 cells assessed as necrotic cells at 250 nM after 48 hrs by Annexin V-FITC/PI staining based flow cytometry (reference value: 4.16%); type: functional
HCC827 [27] = experiment: Induction of apoptosis in human HCC827 cells assessed as viable cells at 250 nM after 48 hrs by Annexin V-FITC/PI staining based flow cytometry (reference value: 94.6%); type: functional; settings: HCC827, 48 h, read-out: Activity

For `COc1cccc(Nc2cc(Nc3cc(OC)ccc3OC)ncn2)c1`, the Activity (HCC827 [1]) was 14.4%, the Activity (NCI-H3255 [2]) was 4.27% and the Activity (HCC827 [3]) was 12.4%. The viability at 0.5 µM (NCI-H3255 [4]) was 78.2%, the Activity (PC-9) was “Active” and the Activity (A-431 [5]) was 6.5%. The Activity (HCC827 [6]) was 10.2%, the inhibition [7] was “Dose-dependent effect” and the inhibition (Mus musculus [8]) was “Active”. For the same molecule, the inhibition (Mus musculus [9]) was “Active”, the Activity (NCI-H3255 [10]) was 10.6% and the Activity (A-431 [11]) was 3.61%. The viability at 0.5 µM (NCI-H1975 [12]) was 52.5%, the Activity (NCI-H1975 [13]) was 13.5% and the AUC(0-t) [14] was 5700 ng·h/mL. The Activity (HCC827 [15]) was 21.3%, the inhibition [16] was “Dose-dependent effect” and the viability at 0.25 µM (A-431 [17]) was 79.3%. For the same molecule, the inhibition [18] was “Dose-dependent effect”, the Activity (A-431 [19]) was 13% and the Activity (HCC827 [20]) was 9.2%. For the same molecule, the Activity (NCI-H3255 [21]) was 17.6%, the Activity (NCI-H1975 [22]) was 6.93% and the Activity (NCI-H1975 [23]) was 15.5%. The Activity (NCI-H3255 [24]) was 6.35%, the Activity (NCI-H1975 [25]) was “Dose-dependent effect” and the Activity (A-431 [26]) was 3.41%. It also gave a viability at 0.25 µM (HCC827 [27]) of 61.9%.

From ChEMBL document CHEMBL4265907, “Design, synthesis and pharmacological evaluation of N4,N6-disubstituted pyrimidine-4,6-diamine derivatives as potent EGFR inhibitors in non-small cell lung cancer” (Eur J Med Chem, 2018)
